Measured values of several laboratories.
Protocols differ between the studies behind these lines.
Target: Aurora kinase B (AURKB, Homo sapiens, UniProt Q96GD4)

| SMILES | test | conditions | remaining binding |
| --- | --- | --- | --- |
| O=C(c1ccc(Nc2nccc(-c3cc4ccccc4s3)n2)cc1)N1CCC(N2CCCC2)CC1 | binding, competition with immobilised ligand | 1 µM | 63% |
| N#Cc1ccccc1CSc1nnc2c(n1)[nH]c1ccccc12 | binding, competition with immobilised ligand | 10 µM | 100% |
| O=C(NCc1ncc(C(F)(F)F)cc1Cl)c1ccc2c(c1)C1(CCS(=O)(=O)CC1)[C@@H](C1CC1)N2S(=O)(=O)c1ccc(F)cc1 | cell-free assay, competition with immobilised ligand | 1 µM | 66% |
| COc1ccnn2ncc(-c3ccnc(N(C)C)n3)c12 | binding | 1 µM | 100% |
| CNC(=O)Nc1ccc2c(c1)CC[C@@]21OC(=O)N(CC(=O)N(Cc2ccc(F)cc2)[C@@H](C)C(F)(F)F)C1=O | cell-free assay, competition with immobilised ligand | 1 µM | 86% |
| O=C(NCCCN1CCOCC1)c1ccc(Nc2ncc(Cl)c(-c3ccc(Cl)s3)n2)cc1 | binding, competition with immobilised ligand | 1 µM | 15% |
| F[C@@H]1CCN(c2nccc(-c3cnn4ncccc34)n2)C1 | binding | 1 µM | 100% |
| O=C(c1ccc(Nc2ncc(Cl)c(-c3ccc(Cl)s3)n2)cc1)N1CCC(N2CCCC2)CC1 | binding, competition with immobilised ligand | 1 µM | 8.3% |
| CN([C@@H]1CCc2c(CC(=O)O)c3ccccc3n2C1)S(=O)(=O)c1ccc(F)cc1 | cell-free assay, competition with immobilised ligand | 1 µM | 91% |
| C[C@@H]1CN(c2ccc3ncc(-c4ccc5[nH]nc(C6CC6)c5c4)n3n2)C[C@H](C)O1 | binding, competition with immobilised ligand | 0.5 µM | 82% |
| CNC(=O)[C@@H]1CC[C@@H](n2c(-c3ccc4cnccc4c3)nc3ccc(C(=O)NCc4cccc(C(N)=O)c4)cc32)C1 | binding, competition with immobilised ligand | 1 µM | 95% |
| CN(C)c1ncc(F)c(-c2cnn3ncccc23)n1 | binding | 1 µM | 77% |
| c1cncc(-c2cccc(Nc3nccc(NC4CCCCC4)n3)c2)c1 | binding, competition with immobilised ligand | 10 µM | 23% |
| O=C(Nc1c[nH]nc1C(=O)NC1CCNCC1)c1cc(F)cc(F)c1 | binding, competition with immobilised ligand | 1 µM | 78% |
| CN([C@@H]1CCc2c(CC(=O)O)c3cc(S(C)(=O)=O)ccc3n2C1)S(=O)(=O)c1ccc(F)cc1 | cell-free assay, competition with immobilised ligand | 1 µM | 83% |
| C=CC(=O)N1CCC(C(=O)NCC(=O)N2CCN(c3nc(-c4cnc(N)nc4C(F)F)nc(N4CCOCC4)n3)CC2)CC1 | binding, competition with immobilised ligand | 1 µM | 56% |
| CC1=C(C#N)[C@@H](c2ccc3[nH]nc(C)c3c2)C(C#N)=C(c2ccc(Cl)cc2)N1 | cell-free assay, competition with immobilised ligand | 1 µM | 82.9% |
| Nc1ncc2c(n1)-c1c([nH]c3ccc(C#CC4CC4)cc13)CCCC2 | binding, competition with immobilised ligand | 1 µM | 43% |
| N[C@@H]1CCN(c2nccc(-c3cnn4ncccc34)n2)C1 | binding | 1 µM | 99% |
| COc1ccc2c(O[C@@H]3C[C@H]4C(=O)N[C@]5(C(=O)O)CC5/C=C\CCCCC[C@H](NC(=O)OC5CCCC5)C(=O)N4C3)cc(-c3csc(NC(=O)C(C)C)n3)nc2c1C (stereo partly shown) | cell-free assay, competition with immobilised ligand | 1 µM | 91% |
| COc1ncc2cc3ccccc3nc2c1C#N | cell-free assay, competition with immobilised ligand | 5 µM | 94% |
| CCN1CCN(Cc2ccc(C(=O)Nc3ccc(C)c(Oc4ccc5c(c4)CC(=O)N5)c3)cc2C(F)(F)F)CC1 | binding, competition with immobilised ligand | 1 µM | 100% |
